Assay results published in ChEMBL document CHEMBL5058577, “EUbOPEN Chemogenomics Library 2 (Multiplex)” (2022).

Tested on: U2OS
Test: Multiplex assay against U2OS
Assay type: toxicity, cell-based
Settings: human
In short: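 Phenotypes for tubulin, mitochondrial mass and membrane permeability are expressed as per cents of healthy-nucleus cells. Cells were stained live at seeding with Hoechst33342, BioTracker Green Microtubule Cytoskeleton Dye, MitoTracker Red and Annexin V Alexa Fluor 680, then imaged after compound addition on a CQ1 microscope at 37°C and 5% CO2. Machine-learning gating in CellPathfinder separated Hoechst high-intensity objects from normal cells, divided normal cells by nuclear state (healthy, pyknosed, fragmented) and divided pyknosed cells into mitotic or apoptotic.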

[1] = 12 h, 1 µM, compound concentration 1 uM, replicate 1
[2] = 12 h, 1 µM, compound concentration 1 uM, replicate 2
[3] = 12 h, 10 µM, compound concentration 10 uM, replicate 1
[4] = 12 h, 10 µM, compound concentration 10 uM, replicate 2
[5] = 24 h, 1 µM, compound concentration 1 uM, replicate 1
[6] = 24 h, 1 µM, compound concentration 1 uM, replicate 2
[7] = 24 h, 10 µM, compound concentration 10 uM, replicate 1
[8] = 24 h, 10 µM, compound concentration 10 uM, replicate 2
[9] = 48 h, 1 µM, compound concentration 1 uM, replicate 1
[10] = 48 h, 1 µM, compound concentration 1 uM, replicate 2
[11] = 48 h, 10 µM, compound concentration 10 uM, replicate 1
[12] = 48 h, 10 µM, compound concentration 10 uM, replicate 2

## Cl.Cl.OCCOCCN1CCN(C(c2ccccc2)c2ccc(Cl)cc2)CC1 (centres undefined) [HYDROXYZINE HYDROCHLORIDE]
[1]
  Population Apoptotic (%): 60%
  Population Fragmented Nuclei (%): 29%
  Population Healthy Nuclei (%): 61%
  Population Hoechst High Intensity Objects (%): 0%
  Population Membrane Permeable-Phenotype (%): 11%
  Population Mitochondria Different-Phenotype (%): 4%
  Population Mitotic Cells (%): 40%
  Population Normal (%): 99%
  Population Pyknosed Nuclei (%): 9%
  Population Tubulin-Different-Phenotype (%): 7%
  Total Cell Count: 208
[2]
  Population Apoptotic (%): 80%
  Population Fragmented Nuclei (%): 13%
  Population Healthy Nuclei (%): 78%
  Population Hoechst High Intensity Objects (%): 1%
  Population Membrane Permeable-Phenotype (%): 9%
  Population Mitochondria Different-Phenotype (%): 6%
  Population Mitotic Cells (%): 20%
  Population Normal (%): 98%
  Population Pyknosed Nuclei (%): 7%
  Population Tubulin-Different-Phenotype (%): 8%
  Total Cell Count: 139
[3]
  Population Apoptotic (%): 58%
  Population Fragmented Nuclei (%): 20%
  Population Healthy Nuclei (%): 66%
  Population Hoechst High Intensity Objects (%): 1%
  Population Membrane Permeable-Phenotype (%): 9%
  Population Mitochondria Different-Phenotype (%): 10%
  Population Mitotic Cells (%): 41%
  Population Normal (%): 98%
  Population Pyknosed Nuclei (%): 13%
  Population Tubulin-Different-Phenotype (%): 6%
  Total Cell Count: 316
[4]
  Population Apoptotic (%): 88%
  Population Fragmented Nuclei (%): 26%
  Population Hoechst High Intensity Objects (%): 2%
  Population Membrane Permeable-Phenotype (%): 5%
  Population Mitochondria Different-Phenotype (%): 7%
  Population Mitotic Cells (%): 11%
  Population Normal (%): 97%
  Population Pyknosed Nuclei (%): 6%
  Population Tubulin-Different-Phenotype (%): 7%
  Total Cell Count: 141
[5]
  Population Apoptotic (%): 96%
  Population Fragmented Nuclei (%): 25%
  Population Healthy Nuclei (%): 63%
  Population Hoechst High Intensity Objects (%): 1%
  Population Membrane Permeable-Phenotype (%): 8%
  Population Mitochondria Different-Phenotype (%): 4%
  Population Mitotic Cells (%): 4%
  Population Normal (%): 98%
  Population Pyknosed Nuclei (%): 10%
  Population Tubulin-Different-Phenotype (%): 7%
  Total Cell Count: 232
[6]
  Population Apoptotic (%): 77%
  Population Fragmented Nuclei (%): 9%
  Population Healthy Nuclei (%): 77%
  Population Hoechst High Intensity Objects (%): 2%
  Population Membrane Permeable-Phenotype (%): 5%
  Population Mitochondria Different-Phenotype (%): 1%
  Population Mitotic Cells (%): 22%
  Population Normal (%): 97%
  Population Pyknosed Nuclei (%): 12%
  Population Tubulin-Different-Phenotype (%): 1%
  Total Cell Count: 148
[7]
  Population Apoptotic (%): 73%
  Population Fragmented Nuclei (%): 23%
  Population Healthy Nuclei (%): 63%
  Population Hoechst High Intensity Objects (%): 2%
  Population Membrane Permeable-Phenotype (%): 10%
  Population Mitochondria Different-Phenotype (%): 8%
  Population Mitotic Cells (%): 26%
  Population Normal (%): 97%
  Population Pyknosed Nuclei (%): 12%
  Population Tubulin-Different-Phenotype (%): 4%
  Total Cell Count: 359
[8]
  Population Apoptotic (%): 61%
  Population Fragmented Nuclei (%): 31%
  Population Healthy Nuclei (%): 60%
  Population Membrane Permeable-Phenotype (%): 12%
  Population Mitochondria Different-Phenotype (%): 13%
  Population Mitotic Cells (%): 38%
  Population Pyknosed Nuclei (%): 7%
  Population Tubulin-Different-Phenotype (%): 9%
  Total Cell Count: 168
[9]
  Population Apoptotic (%): 89%
  Population Fragmented Nuclei (%): 24%
  Population Healthy Nuclei (%): 62%
  Population Hoechst High Intensity Objects (%): 2%
  Population Membrane Permeable-Phenotype (%): 4%
  Population Mitochondria Different-Phenotype (%): 3%
  Population Mitotic Cells (%): 10%
  Population Normal (%): 97%
  Population Pyknosed Nuclei (%): 13%
  Population Tubulin-Different-Phenotype (%): 4%
  Total Cell Count: 300
[10]
  Population Apoptotic (%): 90%
  Population Fragmented Nuclei (%): 14%
  Population Healthy Nuclei (%): 76%
  Population Membrane Permeable-Phenotype (%): 5%
  Population Pyknosed Nuclei (%): 8%
  Population Tubulin-Different-Phenotype (%): 0%
  Total Cell Count: 230
[11]
  Population Apoptotic (%): 83%
  Population Fragmented Nuclei (%): 17%
  Population Healthy Nuclei (%): 68%
  Population Hoechst High Intensity Objects (%): 2%
  Population Membrane Permeable-Phenotype (%): 8%
  Population Mitochondria Different-Phenotype (%): 6%
  Population Mitotic Cells (%): 16%
  Population Normal (%): 97%
  Population Pyknosed Nuclei (%): 13%
  Population Tubulin-Different-Phenotype (%): 4%
  Total Cell Count: 456
[12]
  Population Fragmented Nuclei (%): 27%
  Population Healthy Nuclei (%): 64%
  Population Hoechst High Intensity Objects (%): 5%
  Population Membrane Permeable-Phenotype (%): 10%
  Population Mitochondria Different-Phenotype (%): 5%
  Population Normal (%): 94%
  Population Pyknosed Nuclei (%): 8%
  Population Tubulin-Different-Phenotype (%): 5%
  Total Cell Count: 231

## Cc1ccc(OCC(O)C(C)NC(C)C)c2c1CCC2.Cl (centres undefined)
[1]
  Population Apoptotic (%): 63%
  Population Fragmented Nuclei (%): 19%
  Population Healthy Nuclei (%): 66%
  Population Hoechst High Intensity Objects (%): 2%
  Population Membrane Permeable-Phenotype (%): 8%
  Population Mitochondria Different-Phenotype (%): 3%
  Population Mitotic Cells (%): 36%
  Population Normal (%): 97%
  Population Pyknosed Nuclei (%): 13%
  Population Tubulin-Different-Phenotype (%): 4%
  Total Cell Count: 222
[2]
  Population Apoptotic (%): 90%
  Population Fragmented Nuclei (%): 11%
  Population Healthy Nuclei (%): 79%
  Population Hoechst High Intensity Objects (%): 1%
  Population Membrane Permeable-Phenotype (%): 7%
  Population Mitochondria Different-Phenotype (%): 2%
  Population Mitotic Cells (%): 9%
  Population Normal (%): 98%
  Population Pyknosed Nuclei (%): 8%
  Population Tubulin-Different-Phenotype (%): 2%
  Total Cell Count: 129
[3]
  Population Apoptotic (%): 61%
  Population Fragmented Nuclei (%): 30%
  Population Healthy Nuclei (%): 52%
  Population Hoechst High Intensity Objects (%): 5%
  Population Membrane Permeable-Phenotype (%): 14%
  Population Mitochondria Different-Phenotype (%): 17%
  Population Mitotic Cells (%): 38%
  Population Normal (%): 94%
  Population Pyknosed Nuclei (%): 16%
  Population Tubulin-Different-Phenotype (%): 8%
  Total Cell Count: 215
[4]
  Population Apoptotic (%): 80%
  Population Fragmented Nuclei (%): 11%
  Population Healthy Nuclei (%): 81%
  Population Hoechst High Intensity Objects (%): 0%
  Population Membrane Permeable-Phenotype (%): 9%
  Population Mitochondria Different-Phenotype (%): 22%
  Population Mitotic Cells (%): 20%
  Population Normal (%): 99%
  Population Pyknosed Nuclei (%): 7%
  Population Tubulin-Different-Phenotype (%): 9%
  Total Cell Count: 137
[5]
  Population Apoptotic (%): 88%
  Population Fragmented Nuclei (%): 14%
  Population Healthy Nuclei (%): 75%
  Population Hoechst High Intensity Objects (%): 0%
  Population Membrane Permeable-Phenotype (%): 5%
  Population Mitochondria Different-Phenotype (%): 3%
  Population Mitotic Cells (%): 11%
  Population Normal (%): 100%
  Population Pyknosed Nuclei (%): 10%
  Population Tubulin-Different-Phenotype (%): 4%
  Total Cell Count: 255
[6]
  Population Apoptotic (%): 93%
  Population Fragmented Nuclei (%): 15%
  Population Healthy Nuclei (%): 73%
  Population Hoechst High Intensity Objects (%): 1%
  Population Membrane Permeable-Phenotype (%): 3%
  Population Mitochondria Different-Phenotype (%): 5%
  Population Mitotic Cells (%): 6%
  Population Normal (%): 98%
  Population Tubulin-Different-Phenotype (%): 0%
  Total Cell Count: 155
[7]
  Population Apoptotic (%): 82%
  Population Fragmented Nuclei (%): 26%
  Population Healthy Nuclei (%): 56%
  Population Hoechst High Intensity Objects (%): 3%
  Population Membrane Permeable-Phenotype (%): 10%
  Population Mitochondria Different-Phenotype (%): 17%
  Population Mitotic Cells (%): 17%
  Population Normal (%): 96%
  Population Pyknosed Nuclei (%): 17%
  Population Tubulin-Different-Phenotype (%): 4%
  Total Cell Count: 230
[8]
  Population Apoptotic (%): 92%
  Population Fragmented Nuclei (%): 14%
  Population Healthy Nuclei (%): 77%
  Population Hoechst High Intensity Objects (%): 2%
  Population Membrane Permeable-Phenotype (%): 12%
  Population Mitochondria Different-Phenotype (%): 11%
  Population Mitotic Cells (%): 7%
  Population Normal (%): 97%
  Population Pyknosed Nuclei (%): 8%
  Population Tubulin-Different-Phenotype (%): 6%
  Total Cell Count: 172
[9]
  Population Apoptotic (%): 88%
  Population Fragmented Nuclei (%): 14%
  Population Healthy Nuclei (%): 73%
  Population Hoechst High Intensity Objects (%): 0%
  Population Membrane Permeable-Phenotype (%): 6%
  Population Mitochondria Different-Phenotype (%): 4%
  Population Mitotic Cells (%): 11%
  Population Normal (%): 99%
  Population Pyknosed Nuclei (%): 12%
  Population Tubulin-Different-Phenotype (%): 3%
  Total Cell Count: 377
[10]
  Population Apoptotic (%): 80%
  Population Fragmented Nuclei (%): 20%
  Population Healthy Nuclei (%): 69%
  Population Hoechst High Intensity Objects (%): 2%
  Population Membrane Permeable-Phenotype (%): 5%
  Population Mitochondria Different-Phenotype (%): 3%
  Population Mitotic Cells (%): 20%
  Population Normal (%): 97%
  Population Pyknosed Nuclei (%): 10%
  Population Tubulin-Different-Phenotype (%): 2%
  Total Cell Count: 202
[11]
  Population Apoptotic (%): 82%
  Population Fragmented Nuclei (%): 23%
  Population Healthy Nuclei (%): 63%
  Population Hoechst High Intensity Objects (%): 4%
  Population Membrane Permeable-Phenotype (%): 12%
  Population Mitochondria Different-Phenotype (%): 12%
  Population Mitotic Cells (%): 17%
  Population Normal (%): 95%
  Population Pyknosed Nuclei (%): 13%
  Population Tubulin-Different-Phenotype (%): 6%
  Total Cell Count: 306
[12]
  Population Apoptotic (%): 77%
  Population Fragmented Nuclei (%): 15%
  Population Healthy Nuclei (%): 73%
  Population Hoechst High Intensity Objects (%): 0%
  Population Membrane Permeable-Phenotype (%): 7%
  Population Mitochondria Different-Phenotype (%): 4%
  Population Mitotic Cells (%): 22%
  Population Normal (%): 99%
  Population Pyknosed Nuclei (%): 11%
  Population Tubulin-Different-Phenotype (%): 3%
  Total Cell Count: 246
